According to ChEMBL document CHEMBL4819119, “Design and evaluation of 1,2,3-dithiazoles and fused 1,2,4-dithiazines as anti-cancer agents” (Bioorg Med Chem Lett, 2021):
≈ marks a conversion by molar mass, not a printed value.

Legend:
[1] = test system: A-431; assay: Cytotoxicity against human A-431 cells assessed as reduction in cell viability incubated for 72 hrs by alamar blue assay; assay type: functional, cell-based; details: A-431, 72 h
In short: (§1)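 Cells seeded in 384-well plates and dosed 24 h after plating, in quadruplicate. Viability was read by alamarBlue fluorescence at 72 h. IC50 came from nonlinear regression as the mean of 4 replicates. Growth media carried 10% FBS and 1% pen/strep: UCH1/UCH2 in 4:1 IMDM:RPMI-1640 in gel-coated flasks; A431, PANC1 and WS1 in DMEM; DU145 and MCF7 in MEM; 5637 in RPMI-1640.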

[2] = test system: MCF7; assay: Cytotoxicity against human MCF7 cells assessed as reduction in cell viability incubated for 72 hrs by alamar blue assay; assay type: functional, cell-based; details: MCF7, 72 h; in short: as §1
[3] = Cytotoxicity against human UCH2 cells assessed as reduction in cell viability incubated for 72 hrs by alamar blue assay; assay type: functional, cell-based; details: UCH2, 72 h; in short: as §1
[4] = Cytotoxicity against human UCH1 cells assessed as reduction in cell viability incubated for 72 hrs by alamar blue assay; assay type: functional, cell-based; details: UCH1, 72 h; in short: as §1
[5] = Cytotoxicity against human WS1 cells assessed as reduction in cell viability incubated for 72 hrs by alamar blue assay; assay type: cell-based; details: WS1, 72 h; in short: as §1
[6] = test system: 5637; assay: Cytotoxicity against human 5637 cells assessed as reduction in cell viability incubated for 72 hrs by alamar blue assay; assay type: functional, cell-based; details: Homo sapiens, 5637, 72 h; in short: as §1
[7] = test system: DU-145; assay: Cytotoxicity against human DU-145 cells assessed as reduction in cell viability incubated for 72 hrs by alamar blue assay; assay type: functional, cell-based; details: DU-145, 72 h; in short: as §1
[8] = test system: PANC-1; assay: Cytotoxicity against human PANC1 cells assessed as reduction in cell viability incubated for 72 hrs by alamar blue assay; assay type: functional, cell-based; details: PANC-1, 72 h; in short: as §1
[9] = biological target: T1, Neutral amino acid transporter B(0) (Homo sapiens, UniProt Q15758); assay: Inhibition of ASCT2 (unknown origin)
T1 sequence (Q15758 whole entry): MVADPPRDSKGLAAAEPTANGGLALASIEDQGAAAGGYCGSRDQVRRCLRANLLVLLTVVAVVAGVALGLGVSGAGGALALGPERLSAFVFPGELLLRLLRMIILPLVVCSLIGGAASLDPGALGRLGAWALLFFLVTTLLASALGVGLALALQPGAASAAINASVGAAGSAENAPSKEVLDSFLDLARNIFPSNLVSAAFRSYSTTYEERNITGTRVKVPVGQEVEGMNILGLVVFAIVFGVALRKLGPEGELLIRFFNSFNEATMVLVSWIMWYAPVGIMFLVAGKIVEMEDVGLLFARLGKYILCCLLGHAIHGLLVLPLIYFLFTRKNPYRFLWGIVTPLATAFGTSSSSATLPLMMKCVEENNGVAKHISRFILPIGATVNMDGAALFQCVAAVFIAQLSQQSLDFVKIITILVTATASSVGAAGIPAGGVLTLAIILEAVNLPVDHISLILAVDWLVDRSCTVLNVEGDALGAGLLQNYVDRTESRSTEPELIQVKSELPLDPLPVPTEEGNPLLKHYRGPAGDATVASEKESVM

[10] = test system: K562; assay: Cytotoxicity against human K562 cells; assay type: functional, cell-based
[11] = test system: L1210; assay: Cytotoxicity against mouse L1210 cells; assay type: functional, cell-based
[12] = test system: Staphylococcus aureus; assay: Antibacterial activity against Staphylococcus aureus; assay type: functional
[13] = test system: Listeria monocytogenes; assay: Antibacterial activity against Listeria monocytogenes; assay type: functional
[14] = test system: Enterococcus faecalis; assay: Antibacterial activity against Enterococcus faecalis; assay type: functional
[15] = test system: Cryptococcus neoformans; assay: Antifungal activity against Cryptococcus neoformans; assay type: functional
[16] = test system: PANC-1; assay: Cytotoxicity against human PANC1 cells assessed as reduction in cell viability incubated upto 72 hrs by MTT assay; assay type: functional, cell-based; details: PANC-1, 72 h
[17] = test system: 5637; assay: Cytotoxicity against human 5637 cells assessed as reduction in cell viability incubated for 3 hrs by MTT assay; assay type: functional, cell-based; details: Homo sapiens, 5637, 3 h

IC50 [9]	MIC [12]	MIC [13]	MIC [14]	MIC [15]	SMILES	IC50 [1]	IC50 [2]	IC50 [3]	IC50 [4]	IC50 [5]	IC50 [6]	IC50 [7]	IC50 [8]	IC50 [10]	IC50 [11]	IC50 [16]	IC50 [17]
					Clc1nss/c1=N\c1ccc(Oc2ccccc2)cc1	> 100 µM	35 µM	33 µM	30 µM	> 100 µM	35 µM	> 100 µM	55 µM				
					O=c1ssnc1N1CCN(CCSc2nc3ccccc3s2)CC1	90 µM	9.9 µM	31 µM	25 µM	92 µM	33 µM	22 µM	77 µM				
					CN(CCN1CCN(c2nssc2=O)CC1)c1ccccc1	17 µM	2.2 µM	17 µM	12 µM	20 µM	12 µM	4.4 µM	21 µM				
8.1 µM					CC.FC(F)(F)Oc1ccc(/N=c2\ssnc2Cl)cc1Cl	> 100 µM	88 µM	43 µM	> 100 µM	> 100 µM	33 µM	32 µM	> 100 µM				
					N#Cc1cnn(CCc2ccccc2)c1/N=c1\ssnc1Cl									3 µM	5 µM		
					Clc1nss/c1=N\c1ccc2c(c1)OCO2	95 µM	19 µM	22 µM	28 µM	84 µM	32 µM	17 µM	24 µM				
					O=S(=O)(Nc1ncccn1)c1ccc(/N=c2\ssnc2Cl)cc1	> 100 µM	3 µM	19 µM	34 µM	> 100 µM	39 µM	29 µM	37 µM				
					Clc1nss/c1=N\c1ccc(OCc2ccccc2)cc1	> 100 µM	50 µM	> 100 µM	44 µM	> 100 µM	13 µM	45 µM	> 100 µM				
					N#CC1=Nc2c(c(-c3ccccc3)nn2Cc2ccccc2)SS1	54 µM	54 µM	> 100 µM	> 100 µM	51 µM	8.7 µM	32 µM	> 100 µM				
					N#CSCCN1CCN(c2nss/c2=N\c2ccccc2)CC1	> 100 µM	32 µM	38 µM	38 µM	> 100 µM	93 µM	14 µM	16 µM				
					CCCCOc1ccc(/N=c2\ssnc2Cl)cc1	> 100 µM	42 µM	48 µM	54 µM	> 100 µM	18 µM	52 µM	> 100 µM				
					N#Cc1c(Br)cccc1/N=c1\ssnc1Cl	> 100 µM	28 µM	65 µM	39 µM	> 100 µM	14 µM	42 µM	13 µM				
					Clc1nss/c1=N\c1cc(-c2ccccc2)nn1Cc1ccccc1	> 100 µM	30 µM	52 µM	30 µM	> 100 µM	16 µM	14 µM	18 µM				
					FC(F)(F)Oc1ccc(/N=c2\ssnc2Cl)cc1Br	100 µM	73 µM	85 µM	34 µM	> 100 µM	36 µM	52 µM	> 100 µM				
	16 µg/mL (≈ 70 µM)	16 µg/mL (≈ 70 µM)	16 µg/mL (≈ 70 µM)		Clc1nss/c1=N\c1ccccc1												
				8 µg/mL (≈ 30.9 µM)	COc1ccc(/N=c2\ssnc2Cl)cc1												
				8 µg/mL (≈ 31.5 µM)	N#Cc1ccccc1/N=c1\ssnc1Cl												
					Cc1[nH]c2ccccc2c1CCNCc1ccc(/C=C/C(=O)NO)cc1 [PANOBINOSTAT]											1 µM	
					Cc1ccc(Nc2nccc(N(C)c3ccc4c(C)n(C)nc4c3)n2)cc1S(N)(=O)=O [PAZOPANIB]												15 µM
